Data published in publication PMC3778256 (Epilepsy research, 2012).

Legend:
[1] = Plasma protein binding by ultrafiltration; format: in vitro ADME; details: rat plasma, n = 3
[2] = system: P-glycoprotein (Pgp) at the blood-brain barrier
[3] = system: P-glycoprotein (Pgp) at the blood-brain barrier; experiment: Paired small-animal PET scans in rats before and after tariquidar
[4] = target: multidrug resistance proteins (MRPs) at the murine BBB (Mus musculus, UniProt O35379); details: single 60-min PET scans, n = 4 each
Sequence of multidrug resistance proteins (MRPs) at the murine BBB (Mus musculus, UniProt O35379) (O35379 whole entry): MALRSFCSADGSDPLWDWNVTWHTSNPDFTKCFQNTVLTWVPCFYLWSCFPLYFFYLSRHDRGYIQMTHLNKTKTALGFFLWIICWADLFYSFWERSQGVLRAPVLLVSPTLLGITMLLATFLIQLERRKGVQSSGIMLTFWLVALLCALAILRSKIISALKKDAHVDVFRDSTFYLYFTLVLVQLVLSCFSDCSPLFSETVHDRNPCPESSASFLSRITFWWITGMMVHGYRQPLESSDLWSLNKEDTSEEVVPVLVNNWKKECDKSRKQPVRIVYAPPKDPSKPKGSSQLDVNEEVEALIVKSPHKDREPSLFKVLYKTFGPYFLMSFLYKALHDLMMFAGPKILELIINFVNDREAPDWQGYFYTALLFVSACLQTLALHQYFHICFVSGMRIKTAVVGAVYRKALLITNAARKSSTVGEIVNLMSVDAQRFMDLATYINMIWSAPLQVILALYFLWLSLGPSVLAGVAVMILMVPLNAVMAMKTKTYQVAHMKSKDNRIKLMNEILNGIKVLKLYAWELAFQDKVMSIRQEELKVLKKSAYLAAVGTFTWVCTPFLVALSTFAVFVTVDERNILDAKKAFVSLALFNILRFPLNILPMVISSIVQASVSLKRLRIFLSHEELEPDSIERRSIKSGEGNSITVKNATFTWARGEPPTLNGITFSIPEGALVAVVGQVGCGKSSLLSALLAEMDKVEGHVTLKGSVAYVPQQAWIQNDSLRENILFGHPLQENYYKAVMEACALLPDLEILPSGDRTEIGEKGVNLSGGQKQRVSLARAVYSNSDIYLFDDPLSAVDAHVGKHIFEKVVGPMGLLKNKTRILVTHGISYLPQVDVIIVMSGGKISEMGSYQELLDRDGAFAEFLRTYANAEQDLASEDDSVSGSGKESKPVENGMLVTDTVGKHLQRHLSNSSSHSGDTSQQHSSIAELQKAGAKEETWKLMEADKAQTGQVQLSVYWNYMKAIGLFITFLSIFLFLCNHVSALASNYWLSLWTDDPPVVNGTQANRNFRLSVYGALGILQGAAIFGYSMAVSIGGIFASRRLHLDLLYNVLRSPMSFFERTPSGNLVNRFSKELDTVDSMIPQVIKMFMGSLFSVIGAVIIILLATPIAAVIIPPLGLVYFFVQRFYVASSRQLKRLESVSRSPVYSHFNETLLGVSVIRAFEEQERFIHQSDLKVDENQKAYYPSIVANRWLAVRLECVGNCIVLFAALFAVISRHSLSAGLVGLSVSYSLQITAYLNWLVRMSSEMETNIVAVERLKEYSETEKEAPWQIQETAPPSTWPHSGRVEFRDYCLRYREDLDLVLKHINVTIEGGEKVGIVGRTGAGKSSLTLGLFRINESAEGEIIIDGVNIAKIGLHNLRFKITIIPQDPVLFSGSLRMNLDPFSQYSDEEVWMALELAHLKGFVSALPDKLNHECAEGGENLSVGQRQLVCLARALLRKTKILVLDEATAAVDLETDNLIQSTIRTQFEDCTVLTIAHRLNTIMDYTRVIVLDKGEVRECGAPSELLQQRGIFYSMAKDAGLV

[5] = system: multidrug resistance proteins (MRPs) at the murine BBB; details: wild-type mice, MK571 20 mg/kg iv 30 min before scan
[6] = Radio-HPLC analysis of radiolabelled metabolites in rat plasma and brain; details: 40 min after injection
murine Mdr1a (Pgp) = murine Mdr1a (Pgp) (Mus musculus, UniProt P21447); experiment: Concentration equilibrium transport assay in LLC-Mdr1a cells; format: cell-based; details: 50 μM both chambers, 6 h, with/without tariquidar 0.5 μM
Sequence of murine Mdr1a (Pgp) (P21447 whole entry): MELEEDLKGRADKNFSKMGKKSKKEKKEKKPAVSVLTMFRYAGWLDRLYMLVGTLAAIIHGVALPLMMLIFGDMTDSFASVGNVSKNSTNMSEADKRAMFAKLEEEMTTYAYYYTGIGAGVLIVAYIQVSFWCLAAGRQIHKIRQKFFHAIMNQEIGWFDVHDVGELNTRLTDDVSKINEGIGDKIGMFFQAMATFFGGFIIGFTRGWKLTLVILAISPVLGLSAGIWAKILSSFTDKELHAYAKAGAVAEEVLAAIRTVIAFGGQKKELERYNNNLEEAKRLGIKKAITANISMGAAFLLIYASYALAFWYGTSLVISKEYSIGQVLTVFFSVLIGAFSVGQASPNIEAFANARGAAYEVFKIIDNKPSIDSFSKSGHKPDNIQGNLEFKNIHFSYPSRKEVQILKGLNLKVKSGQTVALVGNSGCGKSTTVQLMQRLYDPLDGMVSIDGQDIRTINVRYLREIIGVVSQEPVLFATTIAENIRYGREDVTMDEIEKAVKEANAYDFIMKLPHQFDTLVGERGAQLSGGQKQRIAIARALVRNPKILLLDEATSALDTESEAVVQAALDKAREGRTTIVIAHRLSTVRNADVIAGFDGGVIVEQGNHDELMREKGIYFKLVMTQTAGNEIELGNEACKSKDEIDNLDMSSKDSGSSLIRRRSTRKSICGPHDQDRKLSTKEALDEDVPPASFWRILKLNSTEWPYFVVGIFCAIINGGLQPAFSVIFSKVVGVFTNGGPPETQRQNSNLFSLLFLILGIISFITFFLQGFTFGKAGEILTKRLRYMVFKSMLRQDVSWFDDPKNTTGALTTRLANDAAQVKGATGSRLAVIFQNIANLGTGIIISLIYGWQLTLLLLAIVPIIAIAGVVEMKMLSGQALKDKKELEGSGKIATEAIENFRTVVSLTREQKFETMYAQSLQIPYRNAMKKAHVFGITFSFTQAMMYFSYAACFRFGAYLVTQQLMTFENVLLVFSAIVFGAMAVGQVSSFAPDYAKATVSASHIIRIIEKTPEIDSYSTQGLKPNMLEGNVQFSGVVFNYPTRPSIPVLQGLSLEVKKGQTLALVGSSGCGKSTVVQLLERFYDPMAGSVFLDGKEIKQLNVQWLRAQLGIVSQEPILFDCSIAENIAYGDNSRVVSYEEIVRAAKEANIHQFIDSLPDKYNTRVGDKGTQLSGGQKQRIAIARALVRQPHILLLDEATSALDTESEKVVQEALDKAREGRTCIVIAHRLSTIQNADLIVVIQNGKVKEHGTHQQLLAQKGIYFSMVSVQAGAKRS

human MDR1 (Pgp) [7] = target: T1, human MDR1 (Pgp) (Homo sapiens, UniProt P08183); experiment: Concentration equilibrium transport assay in LLC-MDR1 cells; format: cell-based; details: 50 μM both chambers, 6 h, with/without tariquidar 0.5 μM
T1 sequence (P08183 whole entry): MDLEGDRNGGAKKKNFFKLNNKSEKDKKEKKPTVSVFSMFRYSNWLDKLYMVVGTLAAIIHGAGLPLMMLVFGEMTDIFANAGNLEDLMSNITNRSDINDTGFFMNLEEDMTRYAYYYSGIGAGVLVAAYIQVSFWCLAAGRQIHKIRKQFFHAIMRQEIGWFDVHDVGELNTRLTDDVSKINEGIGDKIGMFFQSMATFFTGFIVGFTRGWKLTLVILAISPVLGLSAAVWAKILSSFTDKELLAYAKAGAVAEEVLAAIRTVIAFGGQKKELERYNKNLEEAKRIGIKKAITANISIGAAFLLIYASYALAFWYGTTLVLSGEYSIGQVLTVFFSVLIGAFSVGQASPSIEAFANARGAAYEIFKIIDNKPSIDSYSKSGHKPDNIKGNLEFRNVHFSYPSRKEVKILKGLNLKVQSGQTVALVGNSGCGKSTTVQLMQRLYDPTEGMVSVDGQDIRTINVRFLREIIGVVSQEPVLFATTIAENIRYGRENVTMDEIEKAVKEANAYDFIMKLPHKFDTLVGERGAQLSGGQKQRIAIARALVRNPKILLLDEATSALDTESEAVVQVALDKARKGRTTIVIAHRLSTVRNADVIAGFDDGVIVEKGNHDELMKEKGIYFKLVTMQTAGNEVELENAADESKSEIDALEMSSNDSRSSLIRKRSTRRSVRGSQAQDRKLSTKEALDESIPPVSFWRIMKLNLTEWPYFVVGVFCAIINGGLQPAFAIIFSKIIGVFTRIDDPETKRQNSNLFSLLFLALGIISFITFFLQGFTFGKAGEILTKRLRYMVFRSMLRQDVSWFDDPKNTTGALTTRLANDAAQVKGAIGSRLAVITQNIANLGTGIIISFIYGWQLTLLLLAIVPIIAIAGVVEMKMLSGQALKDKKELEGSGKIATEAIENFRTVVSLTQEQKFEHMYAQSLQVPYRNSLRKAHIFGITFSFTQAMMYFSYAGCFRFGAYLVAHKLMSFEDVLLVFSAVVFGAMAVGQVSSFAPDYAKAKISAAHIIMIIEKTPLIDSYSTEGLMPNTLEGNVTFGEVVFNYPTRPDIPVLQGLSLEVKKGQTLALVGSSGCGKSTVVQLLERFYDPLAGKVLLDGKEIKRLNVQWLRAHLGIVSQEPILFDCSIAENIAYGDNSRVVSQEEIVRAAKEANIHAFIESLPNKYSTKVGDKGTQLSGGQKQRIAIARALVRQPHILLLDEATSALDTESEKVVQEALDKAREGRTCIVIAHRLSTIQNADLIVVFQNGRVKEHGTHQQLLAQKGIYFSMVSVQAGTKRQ

human MRP1 = human MRP1 (Homo sapiens, UniProt P33527); experiment: Concentration equilibrium transport assay in LLC-MRP1 cells; format: cell-based; details: 50 μM both chambers, 6 h, with/without MK571 50 μM
Summary of the method: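 LLC-PK1 transfected with MRP1, ≤13 passages, seeded at 0.3 × 10^6 cells/cm2 on polyester filters; assayed 5–7 days post-confluence in Opti-MEM after 1 h pre-incubation ± MK571 50 µM. Test compound 50 µM in both chambers; both sampled at 60, 120, 240, 360 min; 37°C, 5% CO2, 50 rpm; triplicate. Integrity: TEER, [14C]mannitol; calcein-AM 1 µM positive control.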

human MDR1 (Pgp) [8] = target: T1, human MDR1 (Pgp); details: tariquidar 0.5 μM; ref Luna-Tortós et al. 2008; cited from earlier work
[9] = system: P-glycoprotein (Pgp) at the blood-brain barrier; details: naïve rats, 15 mg/kg; ref Kuntner et al. 2010; cited from earlier work

Question: What does the source list for CCC1(c2ccccc2)C(=O)NC(=O)N([11CH3])C1=O (centres unmarked) [[^11C]mephobarbital]?
Answer: fraction unbound in plasma [1]: 0.21±0.05; Blood activity concentrations (SUV), comparison of groups and scans ([2]; 25 and 60 min, wild-type and Mdr1a/b(-/-) mice, scan 1 and 2, three comparisons excepted (p < 0.05)): similar; Brain AUC0-60, wild-type versus Mdr1a/b(-/-) mice ([2]; scan 1 and scan 2, respectively, n = 3 each): not significantly different; Brain AUC0-60, scan 2 relative to scan 1 ([2]; wild-type mice, tariquidar 15 mg/kg, p = 0.013): significantly decreased; Peak brain activity uptake (SUV) ([3]; scan 1 (before tariquidar), about 1 min after iv injection, n = 3): 3.1±0.2 SUV; brain-to-blood AUC0-60 ratio ([3]; scan 1 (before tariquidar), n = 3): 2.0±0.5; brain-to-blood AUC0-60 ratio in scan 1 as compared to (R)-[11C]verapamil ([3]; scan 1, Supplementary Fig. S1): two times higher; brain-to-blood AUC0-60 ratio ([3]; scan 2 (after tariquidar 15 mg/kg iv), n = 3): 2.4±0.3; Brain uptake, wild-type versus Mrp1(-/-) mice [4]: did neither differ; Brain uptake, untreated versus MK571 pretreated mice [5]: did neither differ; total activity in brain in the form of unchanged parent ([6]; rat brain tissue extracts, n = 5): 96±6%; total activity in plasma as unchanged parent ([6]; rat plasma): > 85%

Question: With CCC1(c2ccccc2)C(=O)NC(=O)N(C)C1=O (centres unmarked) [mephobarbital, methylphenobarbital] as the compound, how does the “basolateral-to-apical transport by murine Mdr1a” value (murine Mdr1a (Pgp)) read?
Answer: lack of active transport

Question: What about the “basolateral-to-apical transport by human MDR1” value (human MDR1 (Pgp) [7]) of the same compound?
Answer: lack of active transport

Question: What about the “basolateral-to-apical transport by human MRP1” value (human MRP1) of the same compound?
Answer: lack of active transport

Question: With CCC1(c2ccccc2)C(=O)NC(=O)NC1=O [phenobarbital] as the compound, how does the “inhibition of MDR1 transport by tariquidar” value (human MDR1 (Pgp) [8]) read?
Answer: 54%

Question: With COc1cc2c(cc1OC)CN(CCc1ccc(NC(=O)c3cc(OC)c(OC)cc3NC(=O)c3cnc4ccccc4c3)cc1)CC2 [tariquidar] as the compound, how does the “inhibition of Pgp at the BBB” value [9] read?
Answer: completely inhibit Pgp
